The values below come from ChEMBL document CHEMBL1681721, “Synthesis, in vitro antimalarial and cytotoxicity of artemisinin-aminoquinoline hybrids” (Bioorg Med Chem Lett, 2011).

SMILES strings stand for the structures.

In series [1] the test system is Plasmodium falciparum. Put plainly: Resistance index, ratio of IC50 for chloroquine-resistant Plasmodium falciparum Dd2 to IC50 for chloroquine-sensitive Plasmodium falciparum D10. In kind it is functional. The essentials:
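Calculated as IC50 (Dd2) / IC50 (D10), using IC50s from the parallel in vitro assays on both P. falciparum strains.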

Another series has as its system CHO. Kind of series: Cytotoxicity against CHO cells by MTT assay. In kind it is cell-based, Cricetulus griseus. The essentials: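 MTT viability assay on Chinese hamster ovary (CHO) cells, with emetine as the reference drug. IC50 is the average of n data sets.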
Background: Tetrazolium dyes change colour on reduction, which living cells bring about.

The subject of series [2] is Plasmodium falciparum. Kind of series: Antiplasmodial activity against chloroquine-resistant Plasmodium falciparum Dd2 by lactate dehydrogenase assay. In kind it is functional, organism-based. The method, boiled down:
(§1)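 IC50s measured in vitro against P. falciparum D10 (chloroquine-sensitive) and Dd2 (chloroquine-resistant). Compounds insoluble in the test medium were added as suspensions in DMSO. Chloroquine served as the reference antimalarial. Values are averages over n data sets.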

Series [3] relates to Plasmodium falciparum. Kind of series: Antiplasmodial activity against chloroquine-sensitive Plasmodium falciparum D10 by lactate dehydrogenase assay. In kind it is functional, organism-based. The method, boiled down:
as §1

The nature of series [4]: Selectivity index, ratio of IC50 for CHO cells to IC50 for chloroquine-sensitive Plasmodium falciparum D10. In kind it is toxicity, cell-based. To be noted: hamster; for Selectivity Index: cho; for selectivity ratio: CHO cells, read-out: Selectivity Index. The method, boiled down: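 Calculated as IC50 (CHO, MTT assay) / IC50 (P. falciparum D10), using IC50s measured in this work.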

The test system of series [5] is Plasmodium falciparum. Kind of series: Ratio of chloroquine IC50 to compound IC50 for chloroquine-resistant Plasmodium falciparum Dd2. In kind it is functional.

Turning to `C[C@H]1[C@@H](OCCNCCNc2ccnc3cc(Cl)ccc23)O[C@@H]2O[C@@]3(C)CC[C@H]4[C@H](C)CC[C@@H]1[C@@]24OO3`, in the series with Plasmodium falciparum [1], the “Ratio IC50” value came out at 2. For the same compound, the IC50 in the series with CHO (cho) is 33000 nM; with Plasmodium falciparum [2] it was 153 nM; in the series on Plasmodium falciparum [3], 84.6 nM. Also, the “Selectivity Index” value in series [4] amounted to 391.

On to `C[C@H]1[C@@H](OCCNCCNc2ccnc3cc(Cl)ccc23)O[C@@H]2O[C@@]3(C)CC[C@H]4[C@H](C)CC[C@@H]1[C@@]24OO3.O=C(O)C(=O)O`, for which the “Ratio IC50” value with Plasmodium falciparum [1] is given as 1. Besides, the IC50 with CHO (cho) came to 1640 nM; with Plasmodium falciparum [2], 25.7 nM; with Plasmodium falciparum [3], 21.5 nM. Besides, in series [4], the “Selectivity Index” value came out at 77.

Take `C[C@H]1[C@@H](OCCNCCCNc2ccnc3cc(Cl)ccc23)O[C@@H]2O[C@@]3(C)CC[C@H]4[C@H](C)CC[C@@H]1[C@@]24OO3`: the “Ratio IC50” value with Plasmodium falciparum [1] worked out at 2. The IC50 in the series with CHO (cho) worked out at 37300 nM; in the series with Plasmodium falciparum [2], 183 nM; in the series on Plasmodium falciparum [3] it was 118 nM. In addition, the “Selectivity Index” value in series [4] is listed as 317.

Regarding `C[C@H]1[C@@H](OCCNCCCNc2ccnc3cc(Cl)ccc23)O[C@@H]2O[C@@]3(C)CC[C@H]4[C@H](C)CC[C@@H]1[C@@]24OO3.O=C(O)C(=O)O`, the “Ratio IC50” value with Plasmodium falciparum [1] came out at 1. Moreover, the IC50 with CHO (cho) amounted to 170 nM; in the series on Plasmodium falciparum [2], 19.8 nM; in the series with Plasmodium falciparum [3], 14.3 nM. Also, the “Selectivity Index” value in series [4] was found to be 12.

For the compound `C[C@H]1[C@@H](OCCNc2ccc(Nc3ccnc4cc(Cl)ccc34)cc2)O[C@@H]2O[C@@]3(C)CC[C@H]4[C@H](C)CC[C@@H]1[C@@]24OO3`, the “Ratio IC50” value in the series with Plasmodium falciparum [1] was found to be 2. For the same compound, the IC50 in the series with Plasmodium falciparum [2] was found to be 69.2 nM; in the series with Plasmodium falciparum [3], 30.4 nM.

`C[C@H]1[C@@H](OCCNc2ccc(Nc3ccnc4cc(Cl)ccc34)cc2)O[C@@H]2O[C@@]3(C)CC[C@H]4[C@H](C)CC[C@@H]1[C@@]24OO3.O=C(O)C(=O)O`: the “Ratio IC50” value with Plasmodium falciparum [1] came to 2. The IC50 with CHO (Cricetulus griseus, CHO) turned out to be 35200 nM; in the series on Plasmodium falciparum [2], 30.2 nM; in the series with Plasmodium falciparum [3] (Plasmodium falciparum, D10) it was 17.2 nM. In addition, the selectivity ratio in series [4] is 2040.

For `CC(CNc1ccnc2cc(Cl)ccc12)NCCO[C@H]1O[C@@H]2O[C@@]3(C)CC[C@H]4[C@H](C)CC[C@@H]([C@H]1C)[C@@]24OO3` (stereo not given in full), the “Ratio IC50” value in the series on Plasmodium falciparum [1] came out at 1; in the series on Plasmodium falciparum [5], 9. In addition, the IC50 with CHO (cho) is 3390 nM; with Plasmodium falciparum [2], 17.1 nM; in the series with Plasmodium falciparum [3], 12.2 nM. For the same compound, in series [4], the selectivity ratio was found to be 279.

In the case of `CC(CNc1ccnc2cc(Cl)ccc12)NCCO[C@H]1O[C@@H]2O[C@@]3(C)CC[C@H]4[C@H](C)CC[C@@H]([C@H]1C)[C@@]24OO3.O=C(O)C(=O)O` (stereo not given in full), the “Ratio IC50” value with Plasmodium falciparum [1] came to 1; with Plasmodium falciparum [5], 7. For the same compound, the IC50 in the series on CHO (Cricetulus griseus, CHO) stood at 2750 nM; in the series with Plasmodium falciparum [2] (Plasmodium falciparum, Dd2) it was 20.8 nM; in the series on Plasmodium falciparum [3] (Plasmodium falciparum, D10) it was 14.9 nM. For the same compound, the “Selectivity Index” value in series [4] was found to be 184.

Take `C[C@H]1[C@@H](OCCN2CCN(c3ccnc4cc(Cl)ccc34)CC2)O[C@@H]2O[C@@]3(C)CC[C@H]4[C@H](C)CC[C@@H]1[C@@]24OO3`: the “Ratio IC50” value with Plasmodium falciparum [1] is recorded as 2. The IC50 was found to be 5920 nM in the series on CHO (Cricetulus griseus, CHO); 68.5 nM in the series with Plasmodium falciparum [2] (Plasmodium falciparum, Dd2); 30.7 nM in the series on Plasmodium falciparum [3] (Plasmodium falciparum, D10). Further, the selectivity ratio in series [4] was determined as 193.

As to `C[C@H]1[C@@H](OCCN2CCN(CCNc3ccnc4cc(Cl)ccc34)CC2)O[C@@H]2O[C@@]3(C)CC[C@H]4[C@H](C)CC[C@@H]1[C@@]24OO3`, the “Ratio IC50” value in the series with Plasmodium falciparum [1] stood at 1. Also, the IC50 with Plasmodium falciparum [2] turned out to be 276 nM; with Plasmodium falciparum [3] it was 201 nM.

For `C[C@H]1[C@@H](OCCN2CCN(CCNc3ccnc4cc(Cl)ccc34)CC2)O[C@@H]2O[C@@]3(C)CC[C@H]4[C@H](C)CC[C@@H]1[C@@]24OO3.O=C(O)C(=O)O`, in the series on Plasmodium falciparum [1], the “Ratio IC50” value stood at 1. Besides, the IC50 was 2320 nM in the series with CHO (Cricetulus griseus, CHO); 29.2 nM in the series with Plasmodium falciparum [2]; 29 nM with Plasmodium falciparum [3]. The selectivity ratio in series [4] was found to be 80.

In the case of `C[C@H]1[C@@H](O)O[C@@H]2O[C@@]3(C)CC[C@H]4[C@H](C)CC[C@@H]1[C@@]24OO3` [ARTENIMOL], the “Ratio IC50” value with Plasmodium falciparum [1] was 0.4.

Regarding `CC[C@H]1CN2CCc3cc(OC)c(OC)cc3[C@@H]2C[C@@H]1C[C@H]1NCCc2cc(OC)c(OC)cc21` [EMETINE], in the series with CHO (Cricetulus griseus, CHO), half-maximal inhibition (IC50) required 190 nM. That is a sub-micromolar value.

A word on the IC50: it is the concentration that inhibits the measured activity by half. High values mean weaker potency, low ones greater potency.
